Results as given in ChEMBL document CHEMBL1944511, “Bakuchiol derivatives as novel and potent cytotoxic agents: a report” (Eur J Med Chem, 2012).

Columns and labels:
MCF7 [1] = assay: Growth inhibition of human MCF7 cells at 50 uM after 48 hrs by sulpharhodamine B assay; format: functional; details: MCF7, 48 h, read-out: GI
Summary of the method: (§1)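 This is the SRB protein-stain assay on adherent cells in RPMI-1640/MEM with 10% FCS. Each compound in DMSO (vehicle <0.2%) was applied at a single fixed concentration for 48 h. Cells were fixed with TCA and stained with SRB, and the dye was solubilised in Tris and read at 570/620 nm. Percent growth inhibition is relative to vehicle-treated controls, reported as mean ± SD of three experiments run in triplicate.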

A549 [2] = assay: Growth inhibition of human A549 cells at 50 uM after 48 hrs by sulpharhodamine B assay; format: functional; details: A549, 48 h, read-out: GI; summary of the method: as §1
PC-3 [3] = assay: Growth inhibition of human PC3 cells at 50 uM after 48 hrs by sulpharhodamine B assay; format: functional; details: PC-3, 48 h, read-out: GI
Summary of the method: (§2)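 Cells grown in RPMI-1640/MEM with 10% FCS, penicillin/streptomycin, 37 °C, 5% CO2. Seeded in 96-well plates, allowed to adhere overnight, then exposed 48 h to analogs in DMSO (vehicle <0.2% in controls). TCA-fixed, stained with 0.4% SRB in 1% acetic acid, dye solubilized in 10 mM Tris base, OD 570 nm (ref 620 nm). Mean ± SD of three experiments run in triplicate.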

OVCAR-5 [4] = assay: Growth inhibition of human OVCAR5 cells at 50 uM after 48 hrs by sulpharhodamine B assay; format: functional; details: OVCAR-5, 48 h, read-out: GI; summary of the method: as §1
IMR-32 [5] = assay: Growth inhibition of human IMR32 cells at 50 uM after 48 hrs by sulpharhodamine B assay; format: functional; details: IMR-32, 48 h, read-out: GI; summary of the method: as §1
HeLa [6] = assay: Growth inhibition of human HeLa cells at 50 uM after 48 hrs by sulpharhodamine B assay; format: functional; details: read-out: GI; summary of the method: as §1
THP-1 [7] = assay: Growth inhibition of human THP1 cells at 50 uM after 48 hrs by sulpharhodamine B assay; format: functional; details: THP-1, 48 h, read-out: GI; summary of the method: as §2
MCF7 [8] = assay: Growth inhibition of human MCF7 cells at 30 uM after 48 hrs by sulpharhodamine B assay; format: functional; details: MCF7, 48 h, read-out: GI; summary of the method: as §1
A549 [9] = assay: Growth inhibition of human A549 cells at 30 uM after 48 hrs by sulpharhodamine B assay; format: functional; details: A549, 48 h, read-out: GI; summary of the method: as §1
PC-3 [10] = assay: Growth inhibition of human PC3 cells at 30 uM after 48 hrs by sulpharhodamine B assay; format: functional; details: PC-3, 48 h, read-out: GI; summary of the method: as §2
OVCAR-5 [11] = assay: Growth inhibition of human OVCAR5 cells at 30 uM after 48 hrs by sulpharhodamine B assay; format: functional; details: OVCAR-5, 48 h, read-out: GI; summary of the method: as §1
IMR-32 [12] = assay: Growth inhibition of human IMR32 cells at 30 uM after 48 hrs by sulpharhodamine B assay; format: functional; details: IMR-32, 48 h, read-out: GI; summary of the method: as §1
HeLa [13] = assay: Growth inhibition of human HeLa cells at 30 uM after 48 hrs by sulpharhodamine B assay; format: functional; details: read-out: GI; summary of the method: as §1
THP-1 [14] = assay: Growth inhibition of human THP1 cells at 30 uM after 48 hrs by sulpharhodamine B assay; format: functional; details: THP-1, 48 h, read-out: GI; summary of the method: as §2
HEp-2 [15] = assay: Growth inhibition of human Hep2 cells at 50 uM after 48 hrs by sulpharhodamine B assay; format: functional; details: HEp-2, 48 h, read-out: GI; summary of the method: as §1
HEp-2 [16] = assay: Growth inhibition of human Hep2 cells at 30 uM after 48 hrs by sulpharhodamine B assay; format: functional; details: HEp-2, 48 h, read-out: GI; summary of the method: as §1
T47D = assay: Cytotoxicity against human T47D cells; format: functional, cell-based

| Compound | inhibition of growth at 50 µM (MCF7 [1]) [%] | inhibition of growth at 50 µM (A549 [2]) [%] | inhibition of growth at 50 µM (PC-3 [3]) [%] | inhibition of growth at 50 µM (OVCAR-5 [4]) [%] | inhibition of growth at 50 µM (IMR-32 [5]) [%] | inhibition of growth at 50 µM (HeLa [6]) [%] | inhibition of growth at 50 µM (THP-1 [7]) [%] | inhibition of growth at 30 µM (MCF7 [8]) [%] | inhibition of growth at 30 µM (A549 [9]) [%] | inhibition of growth at 30 µM (PC-3 [10]) [%] | inhibition of growth at 30 µM (OVCAR-5 [11]) [%] | inhibition of growth at 30 µM (IMR-32 [12]) [%] | inhibition of growth at 30 µM (HeLa [13]) [%] | inhibition of growth at 30 µM (THP-1 [14]) [%] | inhibition of growth at 50 µM (HEp-2 [15]) [%] | inhibition of growth at 30 µM (HEp-2 [16]) [%] | IC50 (T47D) [µM] |
| --- | --- | --- | --- | --- | --- | --- | --- | --- | --- | --- | --- | --- | --- | --- | --- | --- | --- |
| C=C[C@@](C)(/C=C/c1ccc(O)cc1)CCC=C(C)C [BAKUCHIOL] | 63 | 63 | 58 | 66 | 58 | 55 | 74 | 33 | 30 | 21 | 25 | 31 | 20 | 44 | 53 | 20 | 28.9 |
| C=C[C@@](C)(/C=C/c1ccc(OC(=O)CCCCCCCCC)cc1)CCC=C(C)C | 10 | 48 | 50 | 42 | 52 | 50 | 52 | 12 | 33 | 27 | 29 | 22 | 24 | 39 | 30 | 16 |  |
